# ChEMBL document CHEMBL2331542, “Synthesis and in vitro antibacterial activity of quinolone/naphthyridone derivatives containing 3-alkoxyimino-4-(methyl)aminopiperidine scaffolds” (2013)
# System: Escherichia coli
# Test: Antibacterial activity against extended-spectrum beta-lactamase-producing Escherichia coli isolate 12-4
# Format: functional
# Method in brief: (§1)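 MIC determined in vitro by a standard technique and defined as the lowest compound concentration giving complete inhibition of bacterial growth. The Gram-positive and Gram-negative panels were tested alongside gemifloxacin, levofloxacin and ciprofloxacin reference drugs.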
row,SMILES,MIC [µg/mL]
1,CNC1CCN(c2c(F)cc3c(=O)c(C(=O)O)cn4c3c2OC[C@@H]4C)C/C1=N\OC (stereo partly specified),16

# System: Escherichia coli
# Test: Antibacterial activity against extended-spectrum beta-lactamase-producing Escherichia coli isolate 12-2
# Format: functional
# Method in brief: as §1
row,SMILES,MIC [µg/mL]
1,CNC1CCN(c2c(F)cc3c(=O)c(C(=O)O)cn4c3c2OC[C@@H]4C)C/C1=N\OC (stereo partly specified),> 128

# System: Escherichia coli
# Test: Antibacterial activity against extended-spectrum beta-lactamase-producing Escherichia coli isolate 12-1
# Format: functional
# Method in brief: as §1
row,SMILES,MIC [µg/mL]
1,CNC1CCN(c2c(F)cc3c(=O)c(C(=O)O)cn4c3c2OC[C@@H]4C)C/C1=N\OC (stereo partly specified),128

# System: Escherichia coli
# Test: Antibacterial activity against Escherichia coli isolate 12-5
# Format: functional
# Method in brief: as §1
row,SMILES,MIC [µg/mL]
1,CNC1CCN(c2c(F)cc3c(=O)c(C(=O)O)cn4c3c2OC[C@@H]4C)C/C1=N\OC (stereo partly specified),128

# System: Escherichia coli
# Test: Antibacterial activity against Escherichia coli isolate 12-4
# Format: functional
# Method in brief: as §1
row,SMILES,MIC [µg/mL]
1,CNC1CCN(c2c(F)cc3c(=O)c(C(=O)O)cn4c3c2OC[C@@H]4C)C/C1=N\OC (stereo partly specified),128

# System: Escherichia coli
# Test: Antibacterial activity against Escherichia coli isolate 12-1
# Format: functional
# Method in brief: as §1
row,SMILES,MIC [µg/mL]
1,CNC1CCN(c2c(F)cc3c(=O)c(C(=O)O)cn4c3c2OC[C@@H]4C)C/C1=N\OC (stereo partly specified),8

# System: Escherichia coli
# Test: Antibacterial activity against Escherichia coli ATCC 25922
# Format: functional
# Method in brief: as §1
row,SMILES,MIC [µg/mL]
1,CNC1CCN(c2c(F)cc3c(=O)c(C(=O)O)cn4c3c2OC[C@@H]4C)C/C1=N\OC (stereo partly specified),0.25

# System: Streptococcus pneumoniae
# Test: Antibacterial activity against Streptococcus pneumoniae isolate 12-5
# Format: functional
# Method in brief: as §1
row,SMILES,MIC [µg/mL]
1,CNC1CCN(c2c(F)cc3c(=O)c(C(=O)O)cn4c3c2OC[C@@H]4C)C/C1=N\OC (stereo partly specified),1

# System: Streptococcus pneumoniae
# Test: Antibacterial activity against Streptococcus pneumoniae isolate 12-2
# Format: functional
# Method in brief: as §1
row,SMILES,MIC [µg/mL]
1,CNC1CCN(c2c(F)cc3c(=O)c(C(=O)O)cn4c3c2OC[C@@H]4C)C/C1=N\OC (stereo partly specified),1

# System: Staphylococcus epidermidis
# Test: Antibacterial activity against methicillin-resistant Staphylococcus epidermidis isolate 12-35
# Format: functional
# Method in brief: (§2)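 MIC determined in vitro by standard techniques, defined as the lowest compound concentration giving complete inhibition of bacterial growth. Gemifloxacin, levofloxacin and ciprofloxacin were tested alongside as reference drugs.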
row,SMILES,MIC [µg/mL]
1,CNC1CCN(c2c(F)cc3c(=O)c(C(=O)O)cn4c3c2OC[C@@H]4C)C/C1=N\OC (stereo partly specified),0.125

# System: Staphylococcus epidermidis
# Test: Antibacterial activity against methicillin-resistant Staphylococcus epidermidis isolate 12-33
# Format: functional
# Method in brief: as §2
row,SMILES,MIC [ng/mL]
1,CNC1CCN(c2c(F)cc3c(=O)c(C(=O)O)cn4c3c2OC[C@@H]4C)C/C1=N\OC (stereo partly specified),< 8

# System: Staphylococcus epidermidis
# Test: Antibacterial activity against methicillin-resistant Staphylococcus epidermidis isolate 12-5
# Format: functional
# Method in brief: as §2
row,SMILES,MIC [µg/mL]
1,CNC1CCN(c2c(F)cc3c(=O)c(C(=O)O)cn4c3c2OC[C@@H]4C)C/C1=N\OC (stereo partly specified),0.125

# System: Staphylococcus epidermidis
# Test: Antibacterial activity against methicillin-sensitive Staphylococcus epidermidis isolate 12-3
# Format: functional
# Method in brief: as §1
row,SMILES,MIC [µg/mL]
1,CNC1CCN(c2c(F)cc3c(=O)c(C(=O)O)cn4c3c2OC[C@@H]4C)C/C1=N\OC (stereo partly specified),0.5

# System: Staphylococcus epidermidis
# Test: Antibacterial activity against methicillin-sensitive Staphylococcus epidermidis isolate 12-2
# Format: functional
# Method in brief: as §1
row,SMILES,MIC [µg/mL]
1,CNC1CCN(c2c(F)cc3c(=O)c(C(=O)O)cn4c3c2OC[C@@H]4C)C/C1=N\OC (stereo partly specified),2

# System: Staphylococcus epidermidis
# Test: Antibacterial activity against methicillin-sensitive Staphylococcus epidermidis isolate 12-1
# Format: functional
# Method in brief: as §1
row,SMILES,MIC [µg/mL]
1,CNC1CCN(c2c(F)cc3c(=O)c(C(=O)O)cn4c3c2OC[C@@H]4C)C/C1=N\OC (stereo partly specified),0.5

# System: Staphylococcus aureus
# Test: Antibacterial activity against methicillin-resistant Staphylococcus aureus isolate 12-15
# Format: functional
# Method in brief: as §2
row,SMILES,MIC [µg/mL]
1,CNC1CCN(c2c(F)cc3c(=O)c(C(=O)O)cn4c3c2OC[C@@H]4C)C/C1=N\OC (stereo partly specified),1

# System: Staphylococcus aureus
# Test: Antibacterial activity against methicillin-resistant Staphylococcus aureus isolate 12-13
# Format: functional
# Method in brief: as §2
row,SMILES,MIC [µg/mL]
1,CNC1CCN(c2c(F)cc3c(=O)c(C(=O)O)cn4c3c2OC[C@@H]4C)C/C1=N\OC (stereo partly specified),1

# System: Staphylococcus aureus
# Test: Antibacterial activity against methicillin-resistant Staphylococcus aureus isolate 12-3
# Format: functional
# Method in brief: as §2
row,SMILES,MIC [µg/mL]
1,CNC1CCN(c2c(F)cc3c(=O)c(C(=O)O)cn4c3c2OC[C@@H]4C)C/C1=N\OC (stereo partly specified),1

# System: Staphylococcus aureus
# Test: Antibacterial activity against methicillin-sensitive Staphylococcus aureus isolate 12-10
# Format: functional
# Method in brief: as §1
row,SMILES,MIC [µg/mL]
1,CNC1CCN(c2c(F)cc3c(=O)c(C(=O)O)cn4c3c2OC[C@@H]4C)C/C1=N\OC (stereo partly specified),0.25

# System: Staphylococcus aureus
# Test: Antibacterial activity against methicillin-sensitive Staphylococcus aureus isolate 12-7
# Format: functional
# Method in brief: as §1
row,SMILES,MIC [µg/mL]
1,CNC1CCN(c2c(F)cc3c(=O)c(C(=O)O)cn4c3c2OC[C@@H]4C)C/C1=N\OC (stereo partly specified),1

# System: Staphylococcus aureus
# Test: Antibacterial activity against methicillin-sensitive Staphylococcus aureus isolate 12-6
# Format: functional
# Method in brief: as §1
row,SMILES,MIC [µg/mL]
1,CNC1CCN(c2c(F)cc3c(=O)c(C(=O)O)cn4c3c2OC[C@@H]4C)C/C1=N\OC (stereo partly specified),0.25

# System: Staphylococcus aureus
# Test: Antibacterial activity against Staphylococcus aureus […]
# Format: functional
# Method in brief: as §1
row,SMILES,MIC [µg/mL]
1,CNC1CCN(c2c(F)cc3c(=O)c(C(=O)O)cn4c3c2OC[C@@H]4C)C/C1=N\OC (stereo partly specified),0.25

# System: Pseudomonas aeruginosa
# Test: Antibacterial activity against Pseudomonas aeruginosa isolate 12-2
# Format: functional
# Method in brief: as §1
row,SMILES,MIC [µg/mL]
1,CNC1CCN(c2c(F)cc3c(=O)c(C(=O)O)cn4c3c2OC[C@@H]4C)C/C1=N\OC (stereo partly specified),8

# System: Pseudomonas aeruginosa
# Test: Antibacterial activity against Pseudomonas aeruginosa isolate 12-1
# Format: functional
# Method in brief: as §1
row,SMILES,MIC [µg/mL]
1,CNC1CCN(c2c(F)cc3c(=O)c(C(=O)O)cn4c3c2OC[C@@H]4C)C/C1=N\OC (stereo partly specified),8

# System: Pseudomonas aeruginosa
# Test: Antibacterial activity against Pseudomonas aeruginosa ATCC 27853
# Format: functional
# Method in brief: as §1
row,SMILES,MIC [µg/mL]
1,CNC1CCN(c2c(F)cc3c(=O)c(C(=O)O)cn4c3c2OC[C@@H]4C)C/C1=N\OC (stereo partly specified),4

# System: Klebsiella pneumoniae
# Test: Antibacterial activity against extended-spectrum beta-lactamase-producing Klebsiella pneumoniae isolate 12-4
# Format: functional
# Method in brief: as §1
row,SMILES,MIC [µg/mL]
1,CNC1CCN(c2c(F)cc3c(=O)c(C(=O)O)cn4c3c2OC[C@@H]4C)C/C1=N\OC (stereo partly specified),0.5

# System: Klebsiella pneumoniae
# Test: Antibacterial activity against extended-spectrum beta-lactamase-producing Klebsiella pneumoniae isolate 12-2
# Format: functional
# Method in brief: as §1
row,SMILES,MIC [µg/mL]
1,CNC1CCN(c2c(F)cc3c(=O)c(C(=O)O)cn4c3c2OC[C@@H]4C)C/C1=N\OC (stereo partly specified),16

# System: Klebsiella pneumoniae
# Test: Antibacterial activity against extended-spectrum beta-lactamase-producing Klebsiella pneumoniae isolate 12-1
# Format: functional
# Method in brief: as §1
row,SMILES,MIC [µg/mL]
1,CNC1CCN(c2c(F)cc3c(=O)c(C(=O)O)cn4c3c2OC[C@@H]4C)C/C1=N\OC (stereo partly specified),16

# System: Klebsiella pneumoniae
# Test: Antibacterial activity against Klebsiella pneumoniae isolate 12-4
# Format: functional
# Method in brief: as §1
row,SMILES,MIC [µg/mL]
1,CNC1CCN(c2c(F)cc3c(=O)c(C(=O)O)cn4c3c2OC[C@@H]4C)C/C1=N\OC (stereo partly specified),0.5

# System: Klebsiella pneumoniae
# Test: Antibacterial activity against Klebsiella pneumoniae isolate 12-2
# Format: functional
# Method in brief: as §1
row,SMILES,MIC [µg/mL]
1,CNC1CCN(c2c(F)cc3c(=O)c(C(=O)O)cn4c3c2OC[C@@H]4C)C/C1=N\OC (stereo partly specified),1

# System: Klebsiella pneumoniae
# Test: Antibacterial activity against Klebsiella pneumoniae isolate 12-1
# Format: functional
# Method in brief: as §1
row,SMILES,MIC [µg/mL]
1,CNC1CCN(c2c(F)cc3c(=O)c(C(=O)O)cn4c3c2OC[C@@H]4C)C/C1=N\OC (stereo partly specified),1
